Compound activity: PubChem BioAssay, several laboratories
Mdm2 ligase inh – blocks human Mdm2 ubiquitin ligase activity; signal enhancement, % at 5 µM; 210,000 tested, 0.11% active; Q00987; cell-based MDM2 ubiquitination luciferase reporter, 2 h; 0 = plate control, 100 = twice control, blank-subtracted;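 active = signal enhancement of 30% or more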;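 note: luminescence tracks abundance of the self-degrading MDM2-luciferase fusion protein; higher signal means inhibition of MDM2 E3 ligase activity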
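Test system: stable mammalian line carrying autodegrading MDM2–luciferase fusion reporter; quantity: 2000 cells in each well; times: 4 h cell settling then 2 h compound exposure, 37 °C; detection: luminescence with SteadyLite reagent, 15 min at room temperature; evaluation: percent signal gain over controls, blank-subtracted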
Mdm2-MdmX inh – human Mdm2/MdmX binding inhibition | O15151+Q00987 | SaOS-2 split-luciferase Mdm2/MdmX complementation, luminescence | inhibition, % at 8 µM | 330,000 tested, 3% active;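 active = inhibition of at least 50% at 8 µM in the primary screen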
Target sequence (O15151 whole entry, looked up): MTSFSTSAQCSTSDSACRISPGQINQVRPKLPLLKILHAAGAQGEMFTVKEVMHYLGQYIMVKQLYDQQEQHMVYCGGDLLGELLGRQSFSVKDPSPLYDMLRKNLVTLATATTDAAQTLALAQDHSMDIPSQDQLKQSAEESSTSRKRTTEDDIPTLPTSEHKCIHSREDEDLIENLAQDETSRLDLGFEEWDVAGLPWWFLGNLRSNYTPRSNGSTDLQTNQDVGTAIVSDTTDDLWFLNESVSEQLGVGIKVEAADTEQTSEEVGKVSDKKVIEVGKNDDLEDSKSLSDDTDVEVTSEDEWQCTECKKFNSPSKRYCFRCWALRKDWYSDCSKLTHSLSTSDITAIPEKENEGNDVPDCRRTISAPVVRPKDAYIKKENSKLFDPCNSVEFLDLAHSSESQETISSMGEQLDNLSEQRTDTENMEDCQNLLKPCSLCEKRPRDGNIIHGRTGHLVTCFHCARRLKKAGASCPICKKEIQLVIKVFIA
Target sequence (Q00987 whole entry, looked up): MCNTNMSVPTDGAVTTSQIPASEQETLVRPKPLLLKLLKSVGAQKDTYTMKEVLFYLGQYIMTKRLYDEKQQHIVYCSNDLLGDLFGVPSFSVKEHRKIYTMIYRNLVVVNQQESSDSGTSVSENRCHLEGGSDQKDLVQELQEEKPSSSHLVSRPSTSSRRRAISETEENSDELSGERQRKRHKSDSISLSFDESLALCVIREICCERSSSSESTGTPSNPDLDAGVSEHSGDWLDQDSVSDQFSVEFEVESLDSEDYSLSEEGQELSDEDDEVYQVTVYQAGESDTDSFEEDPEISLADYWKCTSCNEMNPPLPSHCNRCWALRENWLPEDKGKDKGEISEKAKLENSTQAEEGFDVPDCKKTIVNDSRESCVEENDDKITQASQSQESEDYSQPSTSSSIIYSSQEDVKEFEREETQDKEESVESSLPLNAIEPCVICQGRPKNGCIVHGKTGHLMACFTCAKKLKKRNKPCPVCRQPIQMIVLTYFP
CHOP UPR activ – apoptotic UPR (CHOP) activation; CHO-CHOP luciferase reporter, luminescence; percent of tunicamycin response over DMSO baseline; activation, % at 10 µM; 330,000 tested, 0.34% active; AID 449763;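 active = at 10 µM dose, activation of 40% or more, normalized to positive control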;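 note: 100% = tunicamycin at 10 µg/mL and 0% = DMSO alone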
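Material: CHO-CHOP cells, stable luciferase reporter of PERK-eIF2a-CHOP signalling; quantity: 500 reporter cells seeded per well; buffer or medium: F12 medium containing 10% fetal bovine serum; compound: one dose, 10 µM in 0.5% DMSO; incubation: 6 h compound treatment, 37 °C; measured by: Steady-Glo luciferase luminescence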
Beta2AR agonist – activates human beta-2 adrenergic receptor causing internalization | P07550 | Am2.2-beta2AR cells, FAP receptor internalization, flow cytometry | response, % (no concentration beside the values) | 340,000 tested, 0.43% active | AID 504454;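 active = response above a set limit, near 3 SD of response in nonfluorescent compounds, cut at about 42% in these data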
XBP1 UPR activ – activators of adaptive arm of unfolded protein response (XBP1). CHO-XBP1 luciferase reporter, IRE1-XBP1 UPR activation, luminescence; percent of tunicamycin response, DMSO as zero. activation, % at 20 µM. 330,000 tested, 0.33% active;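 active = versus positive control, 20 µM dose yields 30% or more activation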;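 note: 100% = tunicamycin at 10 µg/mL and 0% = DMSO only wells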
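Material – CHO cell line with stable XBP1 luciferase reporter · Buffer or medium – F12 plus 10% FBS · Compound – single point, 20 µM final compound, 1% DMSO · Schedule – 16-18 h cell attachment at 37 °C, then 6 h compound exposure · Signal – Steady-Glo luminescence read · Benchmarks – high control tunicamycin 10 µg/mL final, low control DMSO vehicle only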
Dynein transport – blocks dynein driven cargo transport along microtubules; AID 1381; 220,000 tested, 0.47% active; z-score, hits read low; 3617.4 mouse cells, GR-EGFP nuclear translocation imaging; test concentration mostly 20 µM; stimulated with dexamethasone, 1 µM; active compounds read low;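 active = plate z-score of nuclear minus cytoplasmic receptor signal below a set negative limit, without overly bright fluorescence or cell loss, cut at about -3.5 in these data, passing the limit was not always enough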;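 note: z-score of nuclear minus cytoplasmic ring GR-EGFP intensity difference per well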
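Medium: Induction medium lacking tetracycline, stripped serum | Probe or stimulus: 1.0 µM final dexamethasone stimulus | Schedule: 48 h induction, then 1 h compound, then 30 min agonist, 37 °C | Signal: Automated 10x imaging of fixed Hoechst-stained cells | Evaluation: Per-cell GR-EGFP intensity, nucleus versus surrounding cytoplasmic ring, well-averaged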
Beta2AR ag CP1 – activates human beta-2 adrenergic receptor; 1,100 tested, 25% active; percent response (surface receptor), % at 10 µM; AID 540358; shares compounds with Beta2AR agonist; Am2.2-beta2AR cells, FAP surface receptor, flow cytometry; active compounds read low;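 active = surface receptor percent response at or below 58%, roughly 3 SD from nonfluorescent compounds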
B2AR FAP counter – flagged in Am2.2 fluorescence counterscreen for beta-2AR agonists. Am2.2 cells, FAP fluorogen flow cytometry; active compounds read low. AID 588765. 1,100 tested, under 10 active. calls only at 10 µM. shares compounds with Beta2AR agonist;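 active = percent response below a set limit in fluorescence channel 1 and below 50% in channel 8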
* marks the source's active call; other numbers are inactive results; i = inactive; · = not tested or not shown. Rows were chosen to be rich in hits. Some 3.7% of all compounds tested hit in one or more screens of this group.

SMILES	Mdm2 ligase inh	Mdm2-MdmX inh	CHOP UPR activ	Beta2AR agonist	XBP1 UPR activ	Dynein transport	Beta2AR ag CP1	B2AR FAP counter
C/C=C(/C(=C/C)c1ccc(O)cc1)c1ccc(O)cc1	·	30.0	-0.9	-14.6	-7.3	-0.462	108.3	i
C#CCNCCS(=O)(=O)N(Cc1ccc(Br)cc1)[C@@H](CC(C)C)C(=O)O	·	25.9	1.9	-14.4	-0.2	·	·	·
CCN(CC)S(=O)(=O)c1ccc(C(=O)Nc2nnc(CSC)o2)cc1	-0.7	24.9	-0.1	1.8	-0.3	0.683	·	·
Cc1noc(C)c1S(=O)(=O)N1CCCC(C(=O)N2CCC(C)CC2)C1 (stereo unspecified)	-9.4	7.1	-1.3	49.2*	-1.4	0.399	119.9	i
O=C(Nc1ccc2oc(-c3ccncc3)nc2c1)c1ccc2c(c1)OCO2	·	-6.7	3.2	14.9	5.8	-0.368	100.6	i
O=C(Nc1ccc2oc(-c3ccncc3)nc2c1)c1ccc2c(c1)OCCO2	·	47.7	2.1	73.3*	16.3	-1.28	90.3	i
O=C1CN(C(=O)c2ccccc2F)C(c2ccccc2)c2cc(Cl)ccc2N1 (stereo unspecified)	·	-20.5	-0.8	-3.2	-4.5	·	·	·
Cc1nn2c(N3CCN(C)CC3)c3c(nc2c1-c1ccccc1)CCCC3	-6.2	37.4	3.5	-11.8	-2.2	-0.0769	·	·
O=C(Nc1ccc(S(=O)(=O)Nc2nccs2)cc1)c1cccc(N2C(=O)c3ccccc3C2=O)c1	-8.9	9.4	-1.8	1.5	-3.3	-0.25	108.3	i
CCOc1ccccc1NC(=O)C1CCC(=O)N1S(=O)(=O)c1ccc(C)cc1 (stereo unspecified)	·	-8.4	-1.2	1.7	-1.5	·	·	·
COC(=O)c1ccc(COc2cc(O)c3c(c2)OC(C)(C)CC3=O)cc1	-12.7	24.3	0.7	45.5*	6.8	-0.299	106.0	i
Cc1ccc(C(=O)Nc2ccc(O)cc2C(=O)O)cc1C	-20.7	12.5	-0.9	14.0	-1.3	-0.401	107.4	i
CC1C[C@@]2(NC(=O)NC2=O)C(C)CN1C (stereo partly specified)	-10.0	23.3	-3.7	46.2*	-5.4	0.373	108.1	i
CC(C)C(=O)NNC(=O)c1c(O)c2ccccc2[nH]c1=O	·	-11.7	0.9	5.9	-0.6	-0.385	·	·
Clc1cccc(-c2nnc(SCc3nc4ccccc4[nH]3)n2Cc2ccco2)c1	-24.0	-12.4	0.1	54.5*	-0.8	-1.1	56.4*	i
O=C(NN1CCCCCC1)c1ccccc1F	·	·	·	-3.8	·	·	·	·
CCn1nc(NS(=O)(=O)c2ccc(F)cc2)c2cc3cccc(C)c3nc21	·	28.1	-0.3	7.4	-3.3	·	114.2	i
Oc1ccccc1Nc1nc(NCc2ccco2)c2ccccc2n1	-12.7	28.2	0.9	51.3*	11.3	1.57	23.3*	i
O=C(CSc1ccccn1)c1ccc2c(c1)OCO2	-30.9	-137.5	5.3	52.5*	2.7	-0.647	94.2	i
CSc1ccc(S(=O)(=O)N2CCC(C(=O)NCC3CCCO3)CC2)cc1 (stereo unspecified)	·	-1.3	0.6	155.2*	5.2	·	107.7	i
Cc1ccccc1OCc1nc2ccccc2c(=O)n1/N=C/c1c[nH]c2ccccc12	-12.3	37.3	1.3	9.1	-0.7	-0.511	·	·
Cc1ccc(C)c(N2CCN(C(=O)CCc3nc(-c4ccccc4Cl)no3)CC2)c1	·	19.3	-0.3	5.0	-0.9	·	·	·
Cc1ccc(/C=N\NC(=O)COc2ccc(C)cc2[N+](=O)[O-])cc1	-3.0	-14.6	2.4	-10.4	-1.7	-0.6	·	·
O=C(NC1CCCCC1)C(c1ccccc1)N(C(=O)c1csnn1)C1CC1 (stereo unspecified)	·	12.3	1.7	-7.4	0.3	·	·	·
COc1ccc(/C=N/NC(=O)c2cnccn2)cc1O	-11.1	-9.8	2.1	-5.7	0.2	0.738	·	·
SMILES	Mdm2 ligase inh	Mdm2-MdmX inh	CHOP UPR activ	Beta2AR agonist	XBP1 UPR activ	Dynein transport	Beta2AR ag CP1	B2AR FAP counter
CC(=O)Nc1ccc2[nH]c(C)cc(=O)c2c1	-16.2	4.8	-2.3	-9.5	4.2	0.428	·	·
Nc1ccc(C(=O)N2CCN(S(=O)(=O)c3ccc4c(c3)OCCCO4)CC2)cc1[N+](=O)[O-]	·	10.3	1.3	1.0	-2.2	·	·	·
COC(=O)N/N=C/c1cc(N=Nc2ccccc2Cl)ccc1O	-1.0	16.9	2.8	14.8	4.5	-0.488	·	·
CCS(=O)(=O)CCn1c([N+](=O)[O-])cnc1C	·	23.7	0.8	2.4	-8.9	-0.562	101.9	i
NC(=S)N/N=C/c1ncc(C(F)(F)F)cc1Cl	-10.8	47.3	36.0	17.9	15.4	-0.226	·	·
O=C(CN1C(=O)CCC1=O)Nc1nc(-c2nc3ccccc3s2)cs1	-7.0	-94.3	2.8	102.8*	-4.3	-1.28	9.2*	i
CNC(=O)NC(=O)C(OC(=O)Cc1cccc(C(F)(F)F)c1)c1ccccc1 (stereo unspecified)	·	16.1	0.6	5.3	0.8	·	·	·
CCOC(=O)c1ccc(NC(=O)Cn2nnc(-c3ccccc3C)n2)cc1	-14.9	0.6	3.1	-6.2	0.4	1.96	121.0	i
Cc1cc(OCC(=O)Nc2cc(-c3nn4c(C)nnc4s3)ccc2C)ccc1Cl	-4.8	-3.3	4.6	79.0*	-0.5	-0.0635	111.8	i
COc1ccc(C=O)cc1OS(=O)(=O)c1ccc(NC(C)=O)cc1	-3.8	4.2	-0.2	16.9	1.0	0.353	·	·
OC(CNCc1cccc(Br)c1)c1ccccc1 (stereo unspecified)	-8.5	-15.6	0.6	-2.1	-1.5	-0.451	119.8	i
CCOCCCNC(=O)c1cc(-c2cccnc2)nc2ccc(S(=O)(=O)N3CCC(C)CC3)cc12	·	13.4	1.6	59.4*	-2.9	·	56.8*	i
O=C(O)Cc1cccc(=O)c(O)c1C(=O)O	·	·	·	-3.2	·	·	·	·
CCN(CC)S(=O)(=O)c1cc(C(=O)Nc2cc(Cl)ccc2N2CCN(C)CC2)ccc1Cl	-4.9	27.2	1.6	74.2*	7.3	-0.522	20.1*	i
Clc1ccc(OCc2nnc(SCc3nc4ccccc4[nH]3)n2Cc2ccco2)cc1	-5.3	19.3	4.1	111.2*	-1.0	0.112	38.5*	i
CN(CC(=O)N1CCN(c2ncccn2)CC1)S(=O)(=O)c1ccc(Cl)cc1	-2.1	-13.7	1.5	111.7*	-2.7	-0.196	27.7*	i
O=C(CN1CCCCC1)NC(=O)NC1CCCC1	-3.1	19.7	0.0	-5.2	-2.0	-0.679	·	·
CCCOc1ccc(-c2nnn(CC(=O)Nc3cccc(C(=O)OC)c3)n2)cc1	-4.2	20.2	-0.4	-8.8	2.0	·	110.1	i
CCCCN(CCCC)c1nc(OC)nc(-n2nnc(C(C)=O)c2C)n1	-12.6	23.3	-1.3	73.5*	-2.2	-0.598	25.0*	i
